ChEMBL document CHEMBL1128218, “New alpha-thiol dipeptide dual inhibitors of angiotensin-I converting enzyme and neutral endopeptidase EC 3.4.24.11” (J Med Chem, 1995)

Tests used:
[1] = biological target: T1, Angiotensin-converting enzyme (Rattus norvegicus) (UniProt P47820); test: Evaluation of plasma inhibition of Angiotensin I converting enzyme activity in conscious rat 1 hour after intravenous administration at a dose of 10 mg/kg; type: functional, organism-based; parameters: dose 10 mg/kg
T1 sequence (whole entry): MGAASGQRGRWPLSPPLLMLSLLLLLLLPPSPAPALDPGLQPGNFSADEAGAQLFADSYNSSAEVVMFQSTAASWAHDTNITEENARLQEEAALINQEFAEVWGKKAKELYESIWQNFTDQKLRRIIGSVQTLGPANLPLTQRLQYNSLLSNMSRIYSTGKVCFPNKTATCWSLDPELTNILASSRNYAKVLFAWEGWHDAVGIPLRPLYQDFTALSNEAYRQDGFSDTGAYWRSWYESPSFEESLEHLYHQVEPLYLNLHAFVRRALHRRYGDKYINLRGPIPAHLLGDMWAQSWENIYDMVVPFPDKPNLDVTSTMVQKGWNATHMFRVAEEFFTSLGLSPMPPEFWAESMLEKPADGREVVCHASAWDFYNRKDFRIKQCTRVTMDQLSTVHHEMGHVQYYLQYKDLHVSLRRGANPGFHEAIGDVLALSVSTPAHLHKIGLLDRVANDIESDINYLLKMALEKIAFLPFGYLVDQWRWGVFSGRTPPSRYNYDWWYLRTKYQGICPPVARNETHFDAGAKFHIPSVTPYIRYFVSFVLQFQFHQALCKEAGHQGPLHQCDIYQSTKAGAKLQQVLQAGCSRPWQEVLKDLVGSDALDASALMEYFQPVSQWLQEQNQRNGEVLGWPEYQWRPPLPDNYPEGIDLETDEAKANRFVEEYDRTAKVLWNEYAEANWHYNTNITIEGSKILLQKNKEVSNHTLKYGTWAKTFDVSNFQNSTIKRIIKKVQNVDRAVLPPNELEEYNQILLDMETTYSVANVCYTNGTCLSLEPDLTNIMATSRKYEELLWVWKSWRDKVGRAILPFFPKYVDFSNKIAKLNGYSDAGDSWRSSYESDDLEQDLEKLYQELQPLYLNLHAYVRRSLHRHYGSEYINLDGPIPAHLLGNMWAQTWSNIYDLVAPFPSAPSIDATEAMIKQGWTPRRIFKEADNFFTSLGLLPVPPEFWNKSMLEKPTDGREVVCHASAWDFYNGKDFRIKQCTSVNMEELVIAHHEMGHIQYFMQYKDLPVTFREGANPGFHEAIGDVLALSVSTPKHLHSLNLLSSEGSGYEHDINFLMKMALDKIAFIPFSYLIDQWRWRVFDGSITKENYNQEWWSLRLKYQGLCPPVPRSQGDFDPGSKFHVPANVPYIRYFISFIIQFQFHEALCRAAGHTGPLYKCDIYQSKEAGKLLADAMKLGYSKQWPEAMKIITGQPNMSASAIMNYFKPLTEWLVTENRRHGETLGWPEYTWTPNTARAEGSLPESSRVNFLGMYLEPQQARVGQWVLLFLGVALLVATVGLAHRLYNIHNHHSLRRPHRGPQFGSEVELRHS
How it was run: (§1)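 Male conscious normotensive Sprague-Dawley rats (275-390 g) fitted the day before with femoral arterial and venous catheters under methohexital anesthesia. Three angiotensin-I challenges (300 ng/kg iv) given as baseline. Compound given iv, ia or po (12.3 mg/kg po dose in 3% cornstarch at 1 mg/mL), then AI challenges repeated at set times. Pressor response compared with the mean baseline response and expressed as % inhibition.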

[2] = biological target: T1, Angiotensin-converting enzyme (Rattus norvegicus); test: Evaluation of plasma inhibition of Angiotensin I converting enzyme activity in conscious rat 6 hours after intravenous administration at a dose of 10 mg/kg; type: functional, organism-based; parameters: dose 10 mg/kg; how it was run: as §1
[3] = biological target: T2, Angiotensin-converting enzyme (Oryctolagus cuniculus, UniProt P12822); test: Evaluation of in vitro inhibitory activity against Angiotensin I converting enzyme
T2 sequence (P12822 whole entry): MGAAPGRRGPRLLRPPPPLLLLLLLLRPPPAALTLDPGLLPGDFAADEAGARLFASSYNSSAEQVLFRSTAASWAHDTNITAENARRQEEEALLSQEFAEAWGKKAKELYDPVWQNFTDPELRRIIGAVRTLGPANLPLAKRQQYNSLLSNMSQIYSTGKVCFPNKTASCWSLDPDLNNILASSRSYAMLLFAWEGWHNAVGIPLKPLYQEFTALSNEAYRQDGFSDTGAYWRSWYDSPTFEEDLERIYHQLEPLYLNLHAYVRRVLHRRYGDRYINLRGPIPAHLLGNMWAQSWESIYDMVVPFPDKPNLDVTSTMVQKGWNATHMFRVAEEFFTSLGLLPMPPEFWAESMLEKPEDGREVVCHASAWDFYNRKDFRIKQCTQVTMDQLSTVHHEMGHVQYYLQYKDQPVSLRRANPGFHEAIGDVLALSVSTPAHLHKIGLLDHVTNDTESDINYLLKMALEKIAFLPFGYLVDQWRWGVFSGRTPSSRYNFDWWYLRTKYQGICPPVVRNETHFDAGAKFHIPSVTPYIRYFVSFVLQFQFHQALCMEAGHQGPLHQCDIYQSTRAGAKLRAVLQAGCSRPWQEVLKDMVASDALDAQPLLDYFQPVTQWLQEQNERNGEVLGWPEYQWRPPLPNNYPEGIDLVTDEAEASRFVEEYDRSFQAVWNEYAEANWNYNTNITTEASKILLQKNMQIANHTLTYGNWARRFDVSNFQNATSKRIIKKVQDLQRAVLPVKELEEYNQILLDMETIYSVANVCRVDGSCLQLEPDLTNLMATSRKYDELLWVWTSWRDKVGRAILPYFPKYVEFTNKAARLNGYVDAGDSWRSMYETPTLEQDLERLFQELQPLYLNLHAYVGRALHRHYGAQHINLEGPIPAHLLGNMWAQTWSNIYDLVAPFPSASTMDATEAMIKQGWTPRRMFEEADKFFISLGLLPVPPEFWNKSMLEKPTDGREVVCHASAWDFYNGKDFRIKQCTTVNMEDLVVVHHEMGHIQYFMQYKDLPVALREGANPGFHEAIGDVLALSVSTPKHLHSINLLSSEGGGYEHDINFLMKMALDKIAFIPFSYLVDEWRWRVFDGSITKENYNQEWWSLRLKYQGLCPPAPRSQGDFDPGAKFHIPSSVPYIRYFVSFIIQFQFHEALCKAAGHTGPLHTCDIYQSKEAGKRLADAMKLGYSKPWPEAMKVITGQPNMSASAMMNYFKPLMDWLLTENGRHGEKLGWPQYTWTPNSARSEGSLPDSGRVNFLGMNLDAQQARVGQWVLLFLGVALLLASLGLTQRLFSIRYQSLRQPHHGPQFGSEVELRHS
How it was run: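 Rabbit lung ACE in 300 mM NaCl, 100 mM KH2PO4 (pH 8.3). Enzyme and drug mixed, then hippurylhistidylleucine (2 mg/mL stock) added and incubated 75 min at room temperature. Stopped with 1 N NaOH, o-phthalaldehyde added for 10 min at 25 °C, acidified with HCl, OD read at 360 nm.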

[4] = biological target: T1, Angiotensin-converting enzyme (Rattus norvegicus); test: Evaluation of plasma inhibition of Angiotensin I converting enzyme activity in conscious rat 2 hour after oral administration at a dose of 10 mg/kg; type: functional, organism-based; parameters: dose 10 mg/kg
[5] = biological target: T1, Angiotensin-converting enzyme (Rattus norvegicus); test: Evaluation of plasma inhibition of Angiotensin I converting enzyme activity in conscious rat 6 hour after oral administration at a dose of 10 mg/kg; type: functional, organism-based; parameters: dose 10 mg/kg; how it was run: as §1

SMILES | inhibition [1] | inhibition [2] | IC50 [3] | inhibition [4] | inhibition [5]
CC(C)[C@H](S)C(=O)NC1(C(=O)N[C@@H](Cc2ccccn2)C(=O)O)CCCC1 | 73% | 17% | 35 nM | – | –
CC(C)[C@H](S)C(=O)NC1(C(=O)N[C@@H](Cc2ccc(O)cc2)C(=O)O)CCCC1 | 90% | 68% | 7 nM | 59% | 15%
CC(C)[C@H](S)C(=O)NC1(C(=O)N[C@@H](Cc2ccc(O)cc2)C(=O)O)CCOCC1 | 43% | – | 11 nM | – | –
CC(C)[C@H](S)C(=O)NC(C)(C)C(=O)N[C@@H](Cc1ccc(O)cc1)C(=O)O | 88% | 67% | 15 nM | – | –
O=C(O)[C@H](Cc1ccc(O)cc1)NC(=O)C1(NC(=O)[C@@H](S)Cc2ccccc2)CCCC1 | 86% | 17% | 22 nM | – | –
O=C(CS)NC1(C(=O)N[C@@H](Cc2ccc(O)cc2)C(=O)O)CCCC1 | 44% | – | 58 nM | – | –
CC(C)[C@H](S)C(=O)NC1(C(=O)N[C@@H](Cc2ccsc2)C(=O)O)CCCC1 | 97% | 71% | 11 nM | – | –
CC(C)[C@H](S)C(=O)NC1(C(=O)N[C@@H](Cc2ccc(O)cc2)C(=O)O)CC1 | 91% | 17% | 15 nM | – | –
CC(C)[C@H](S)C(=O)NC1(C(=O)N[C@@H](Cc2c[nH]c3ccccc23)C(=O)O)CCCC1 | 98% | 82% | 10 nM | 50% | 26%
CC(C)[C@H](S)C(=O)NC1(C(=O)N[C@@H](Cc2cccs2)C(=O)O)CCCC1 | 79% | 29% | 18 nM | – | –
CC(C)[C@H](S)C(=O)NC1(C(=O)N[C@@H](Cc2ccc(O)cc2)C(=O)O)Cc2ccccc2C1 | 86% | 9% | 26 nM | – | –
CC(C)[C@H](S)C(=O)NC1(C(=O)N[C@@H](Cc2ccc(F)cc2)C(=O)O)CCCC1 | 85% | 28% | 24 nM | – | –
CC(C)[C@H](S)C(=O)NC1(C(=O)N[C@@H](CCc2ccccc2)C(=O)O)CCCC1 | 72% | 75% | 30 nM | – | –
